Structures are written as SMILES.

Data on seven compounds can be found in ChEMBL document CHEMBL3244116, “New antiarrhythmic agents. 2. Amide alkyl alpha-amino xylidides” (J Med Chem, 1979).

Data set [1] relates to Mus musculus. Nature of the data set: Toxicity in Swiss albino mouse assessed as ataxia at 100 mg/kg, sc measured up to 20 mins. It counts as organism-based. Also noted: dose 100 mg/kg, route subcutaneous. Conditions: in vivo. The method in brief:
(§1)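 Mice were given test agents subcutaneously, 100 mg/kg in preliminary runs, and were then challenged with chloroform to induce ventricular fibrillation (a modification of Lawson's method). Protection is expressed as the percent of challenged animals that survived the challenge. In the same animals, ataxia, convulsions, loss of righting reflex and death were scored as the percent of treated animals.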

Data set [2] relates to Mus musculus. In words: Antiarrhythmic activity in Swiss albino mouse assessed as protection against chloroform-induced fibrillation at 100 mg/kg, sc treated 20 mins before chloroform challenge. The data set is classed as functional, Heart. Conditions: route subcutaneous. In outline:
as §1

Data set [3] has as its system Mus musculus. In words: Toxicity in Swiss albino mouse assessed as convulsion at 100 mg/kg, sc measured up to 20 mins. It counts as organism-based. Also noted: dose 100 mg/kg, route subcutaneous. Conditions: in vivo. In outline:
as §1

Data set [4] concerns Mus musculus. In words: Ratio of lidocaine ED50 to compound ED50 for antiarrhythmic activity sc dosed Swiss albino mouse assessed as protection against chloroform-induced ventricular fibrillation. It counts as functional, Heart. The method in brief: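 Each ED50 against chloroform-induced ventricular fibrillation in subcutaneously dosed mice came from at least three doses. Potency was calculated relative to lidocaine on a molar basis.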

Data set [5] deals with Mus musculus. Nature of the data set: Toxicity in Swiss albino mouse assessed as loss of righting reflex at 100 mg/kg, sc measured up to 20 mins. The data set is classed as organism-based. Conditions: in vivo. Also noted: dose 100 mg/kg, route subcutaneous. The method in brief: as §1
A short description of data set [6]: Toxicity in Swiss albino mouse assessed as death at 100 mg/kg, sc measured up to 20 mins. The data set is classed as organism-based. Also noted: dose 100 mg/kg, route subcutaneous. The following applies: in vivo, read-out: Activity. In outline: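 Mice given 100 mg/kg subcutaneously in preliminary screening, then later challenged with chloroform to induce ventricular fibrillation. CNS signs were recorded in the same animals. Value is the percent of treated animals that died.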

The subject of data set [7] is Mus musculus. In words: Antiarrhythmic activity in sc dosed Swiss albino mouse assessed as protection against chloroform-induced ventricular fibrillation. The data set is classed as functional. The following applies: Heart. The method in brief: as §1
For data set [8], the system named is Canis familiaris. Nature of the data set: Toxicity in iv dosed left anterior descending coronary artery ligated myocardial infarction dog model assessed as dose required to cause convulsion after infusion off. The data set is classed as organism-based, Canis lupus familiaris. The following applies: in vivo. In outline: (§2)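 Test agents were infused intravenously into dogs with coronary artery ligation-induced myocardial infarction and ventricular arrhythmias. In some runs, infusion stopped at clearing or at convulsion. In others, it continued until clearing. Ectopic beats, CNS signs (convulsions, opisthotonus, clonic spasms), respiratory arrest and mean arterial blood pressure were recorded, and doses are given in mmol/kg. Values are means±SD of 5–14 experiments or the mean of 8.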

The subject of data set [9] is Canis familiaris. In words: Toxicity in left anterior descending coronary artery ligated myocardial infarction dog model assessed as dose required to cause convulsion at infusion rate at 0.66 mg/kg/min. Conditions: in vivo. It counts as organism-based, Canis lupus familiaris. The method in brief: as §2
Data set [10] relates to Canis familiaris. In words: Antiarrhythmic activity in left anterior descending coronary artery ligated myocardial infarction dog model assessed as clearing value as reduction in ventricular ectopic beat rate per min at infusion rate 0.5 mg/kg/min, iv treated until arrhythmia cleared. It counts as functional, Canis lupus familiaris, Heart. The method in brief: as §2
In data set [11] the test system is Canis familiaris. In words: Antiarrhythmic activity in iv dosed left anterior descending coronary artery ligated myocardial infarction dog model assessed as dose required to reduction in ventricular ectopic beats to <= 5% at infusion rate 0.5 mg/kg/min. The data set is classed as functional, Canis lupus familiaris, Heart. In outline:
as §2

For data set [12], the system named is Canis familiaris. Nature of the data set: Antiarrhythmic activity in left anterior descending coronary artery ligated myocardial infarction dog model assessed as mean arterial blood pressure at infusion rate 0.5 mg/kg/min, iv. It counts as functional, Canis lupus familiaris. The method in brief:
as §2

The subject of data set [13] is Canis familiaris. In words: Antiarrhythmic activity in left anterior descending coronary artery ligated myocardial infarction dog model assessed as clearing value as reduction in ventricular ectopic beats to <= 5% for 5 mins at infusion rate 0.5 mg/kg/min, iv treated until arrhythmia cleared. The data set is classed as functional, Canis lupus familiaris, Heart. Also noted: scale not given: the % may be the effect or the level left. In outline:
as §2

Data set [14] has as its system Canis familiaris. In words: Toxicity in left anterior descending coronary artery ligated myocardial infarction dog model assessed as dose required to cause convulsion at infusion rate at 0.5 mg/kg/min. The data set is classed as organism-based, Canis lupus familiaris. The following applies: in vivo. In outline:
as §2

Regarding `CCCOc1cc(C)c(N(C)C(=O)CN)c(C)c1.O=C(O)C(=O)O`, the Activity was found to be 20% in the data set with Mus musculus [1], 70% in the data set with Mus musculus [2], 0% in the data set on Mus musculus [3] and 0% in the data set with Mus musculus [5]. Besides, in the data set with Mus musculus [4], the “Ratio ED50” value stood at 0.8. Besides, in data set [6], the mortality at 20 min is 0%. Moreover, the ED50 in the data set on Mus musculus [7] was determined as 340 µmol/kg.

For the compound `CCC(N)C(=O)N(CC)c1c(C)cccc1C.Cl` (stereo not drawn), the Activity with Mus musculus [1] is 100%; in the data set with Mus musculus [2] it was 100%; in the data set on Mus musculus [3] it was 100%; with Mus musculus [5], 0%. Further, in data set [6], the mortality at 20 min is 30%.

For the compound `CCCOc1cc(C)c(N(CC)C(=O)CN)c(C)c1.O=C(O)C(=O)O`, the Activity worked out at 0% with Mus musculus [1]; 100% in the data set with Mus musculus [2]; 0.16 mmol/kg with Canis familiaris [8]; 0% in the data set on Mus musculus [3]; 0% in the data set on Mus musculus [5]; 0.13 mmol/kg in the data set with Canis familiaris [9]. Besides, the Activity in the data set on Canis familiaris [10] came out at 168 bpm; in the data set on Canis familiaris [11], 0.09 mmol/kg; in the data set with Canis familiaris [12], 90 mmHg; in the data set with Canis familiaris [13] it was 1%. Besides, the “Ratio ED50” value with Mus musculus [4] amounted to 1.6. The mortality at 20 min in data set [6] was 0%. In the data set with Mus musculus [7], the ED50 was 160 µmol/kg.

Consider `Cc1cccc(C)c1NC(=O)C(C)N` (stereo not drawn) [TOCAINIDE], for which the Activity in the data set on Mus musculus [1] is 10%; in the data set with Mus musculus [2], 20%; in the data set on Mus musculus [3], 0%; with Mus musculus [5], 0%; in the data set on Canis familiaris [10] it was 148 bpm; in the data set with Canis familiaris [11], 0.32 mmol/kg. Also, the figures for the Activity with Canis familiaris [12], with Canis familiaris [14] and in the data set with Canis familiaris [13] were 108 mmHg, 0.3 mmol/kg and 2%, respectively. In addition, the “Ratio ED50” value in the data set on Mus musculus [4] worked out at 0.2. Also, the mortality at 20 min in data set [6] was found to be 0%. In addition, the ED50 in the data set with Mus musculus [7] was 1300 µmol/kg.

For `CCN(CC)CC(=O)Nc1c(C)cccc1C` [LIDOCAINE], the Activity was found to be 100% in the data set with Mus musculus [1]; 100% with Mus musculus [2]; 100% in the data set on Mus musculus [3]; 100% in the data set with Mus musculus [5]; 133 bpm in the data set with Canis familiaris [10]; 0.21 mmol/kg with Canis familiaris [11]. The Activity in the data set on Canis familiaris [12] turned out to be 101 mmHg; with Canis familiaris [14], 0.27 mmol/kg; in the data set with Canis familiaris [13], 4%. Further, in the data set with Mus musculus [4], the “Ratio ED50” value is listed as 1. Further, in [6], the mortality at 20 min amounted to 0%. Moreover, in the data set on Mus musculus [7], the ED50 was 260 µmol/kg.

Regarding `CCCCOc1cc(C)c(N(C)C(=O)CN)c(C)c1.O=C(O)C(=O)O`, the Activity was determined as 0% with Mus musculus [1], 100% with Mus musculus [2], 0% in the data set with Mus musculus [3] and 0% in the data set with Mus musculus [5]. Also, the “Ratio ED50” value with Mus musculus [4] came to 1. In addition, the mortality at 20 min in data set [6] amounted to 0%. In addition, the ED50 in the data set on Mus musculus [7] was 270 µmol/kg.

Take `Cc1cccc(C)c1NC(=O)CN` [GLYCINEXYLIDIDE]: the Activity in the data set with Mus musculus [1] is recorded as 0%; in the data set on Mus musculus [2], 10%; in the data set with Mus musculus [3], 0%; in the data set with Mus musculus [5], 0%. For the same compound, the “Ratio ED50” value with Mus musculus [4] is 0.3. For the same compound, the mortality at 20 min in [6] was 0%. In the data set with Mus musculus [7], the ED50 worked out at 900 µmol/kg.

The ED50 is the dose that gives a 50% effect, or the effect in half of the subjects.
